Test results published in ChEMBL document CHEMBL2396601, “Synthesis and antiprotozoal activity of dicationic m-terphenyl and 1,3-dipyridylbenzene derivatives” (J Med Chem, 2013).
pIC50: −log10 of the molar value. Activity calls are given as the source filed them. The rule behind the calls is not given here.

Assays:
[1] = Selectivity index, ratio of IC50 for rat L6 cells to IC50 for Trypanosoma cruzi Tulahuen C2C4; type: toxicity, cell-based; settings: read-out: Ratio IC50
Outline: (§1)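 Selectivity index is IC50 against L6 rat myoblast cells divided by IC50 against the named parasite.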

[2] = Selectivity index, ratio of IC50 for rat L6 cells to IC50 for Plasmodium falciparum K1; type: toxicity, cell-based; settings: L6 cells, read-out: Ratio IC50; outline: as §1
Trypanosoma cruzi = assay: Antiprotozoal activity against intracellular amastigote form of Trypanosoma cruzi Tulahuen C2C4 expressing LacZ infected in rat L6 cells after 48 hrs; type: functional, organism-based; settings: Tulahuen C2C4, L6, 48 h
Outline: (§2)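 Uses T. b. rhodesiense STIB900, T. cruzi Tulahuen C2C4 LacZ intracellular amastigotes, or L6 rat myoblasts depending on line.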

[3] = test system: Trypanosoma brucei rhodesiense; assay: Antiprotozoal activity against Trypanosoma brucei rhodesiense STIB900 after 72 hrs by Alamar Blue assay; type: functional, organism-based; outline: as §2
Plasmodium falciparum = assay: Antiprotozoal activity against chloroquine-resistant Plasmodium falciparum K1 after 48 hrs by [3H]-hypoxanthine incorporation assay; type: functional, organism-based
[4] = Selectivity index, ratio of IC50 for rat L6 cells to IC50 for Trypanosoma brucei rhodesiense STIB900; type: toxicity, cell-based; settings: L6 cells, read-out: Ratio IC50; outline: as §1
[5] = Selectivity index, ratio of IC50 for rat L6 cells to IC50 for Leishmania amazonensis; type: toxicity, cell-based; settings: read-out: Ratio IC50; outline: as §1
L6 = assay: Cytotoxicity against rat L6 cells after 72 hrs by Alamar Blue assay; type: cell-based; settings: L6, 72 h; outline: as §2
Leishmania amazonensis = assay: Antiprotozoal activity against intracellular amastigote form of Leishmania amazonensis infected in CD1 mouse macrophages after 72 hrs by […]; type: functional, organism-based
[6] = test system: Trypanosoma brucei rhodesiense; assay: Antiprotozoal activity against Trypanosoma brucei rhodesiense STIB900 infected in NMRI mouse assessed as reduction of parasitemia relapse at 10 mg/kg, ip; type: functional, organism-based; design: dose 10 mg/kg
Outline: (§3)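 Mouse model of acute (early) stage HAT with T. b. rhodesiense STIB900, groups of 4 mice. Amidines dosed intraperitoneally, 4 daily doses of 5 mg/kg or single doses; prodrugs dosed orally, 4 daily doses of 25 mg/kg. Cure means survival to 60 days after infection with no parasitemia relapse. Mean survival days counts all mice, with cured mice scored as >60 days.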

[7] = test system: Trypanosoma brucei rhodesiense; assay: Antiprotozoal activity against Trypanosoma brucei rhodesiense STIB900 infected in NMRI mouse assessed as reduction of parasitemia relapse at 5 mg/kg, ip qd for 4 days; type: functional, organism-based; design: dose 5 mg/kg; outline: as §3
[8] = test system: Trypanosoma brucei rhodesiense; assay: Antiprotozoal activity against Trypanosoma brucei rhodesiense STIB900 infected in NMRI mouse assessed as reduction of parasitemia relapse at 25 mg/kg, po qd for 4 days; type: functional, organism-based; design: dose 25 mg/kg; outline: as §3
[9] = test system: Trypanosoma brucei rhodesiense; assay: Antiprotozoal activity against Trypanosoma brucei rhodesiense STIB900 infected in NMRI mouse assessed as host mean survival days at 25 mg/kg, po qd for 4 days; type: functional
Outline: (§4)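 Acute-stage HAT mouse model infected with STIB900. Cure means survival to 60 days after infection with no parasitemia relapse. Mean survival days are counted from infection and use every mouse: relapsed mice, plus cured mice entered as >60 days.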

Mus musculus [10] = assay: Toxicity in BALB/c mouse assessed as hyperactivity measured after first dose at 30 mg/kg, ip qd for 5 days; type: organism-based; design: dose 30 mg/kg, route intraperitoneal; settings: in vivo, 120 h
Outline: (§5)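 Tolerability check before efficacy testing in uninfected BALB/c mice, groups of two, given 30 mg/kg ip daily for five days. Watched for overt toxicity signs such as tremors and hyperactivity after each dose. Mice showing adverse effects were euthanized.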

Mus musculus [11] = assay: Toxicity in BALB/c mouse assessed as tremors measured after second dose at 30 mg/kg, ip qd for 5 days; type: organism-based; design: dose 30 mg/kg, route intraperitoneal; settings: in vivo, 120 h; outline: as §5
[12] = test system: Trypanosoma brucei rhodesiense; assay: Antiprotozoal activity against Trypanosoma brucei rhodesiense STIB900 infected in NMRI mouse assessed as host mean survival days at 10 mg/kg, ip; type: functional; settings: route intraperitoneal; outline: as §4
[13] = test system: Trypanosoma brucei rhodesiense; assay: Antiprotozoal activity against Trypanosoma brucei rhodesiense STIB900 infected in NMRI mouse assessed as host mean survival days at 5 mg/kg, ip qd for 4 days; type: functional; settings: route intraperitoneal; outline: as §4
[14] = test system: Trypanosoma brucei rhodesiense; assay: Antiprotozoal activity against Trypanosoma brucei rhodesiense STIB900 infected in NMRI mouse assessed as reduction of parasitemia relapse at 5 mg/kg, ip; type: functional, organism-based; design: dose 5 mg/kg; outline: as §3
[15] = test system: Trypanosoma brucei rhodesiense; assay: Antiprotozoal activity against Trypanosoma brucei rhodesiense STIB900 infected in NMRI mouse assessed as host mean survival days at 5 mg/kg, ip; type: functional; settings: route intraperitoneal; outline: as §4
[16] = Trypanosoma brucei, STIB900, 72 h

Row | SMILES | selectivity ratio [1] | selectivity ratio [2] | pIC50 (Trypanosoma cruzi) | pIC50 [3, 16] | pIC50 (Plasmodium falciparum; Plasmodium falciparum, K1) | selectivity ratio [4] | selectivity ratio [5] | pIC50 (L6) | pIC50 (Leishmania amazonensis) | MSD [9] [days] | also measured
1 | N=C(Nc1cccc(-c2cc(Cl)cc(-c3cccc(NC(=N)c4ccccc4)c3)c2)c1)c1ccccc1 | 2 | 58 | 5.68 | 6.27 | 7.15 | 8 | 2 | 5.39 | 5.61 | – | –
2 | N=C(N)c1ccc(-c2cccc(-c3ccc(C(=N)N)cn3)c2)nc1 | – | – | – | – | – | – | – | – | – | – | Activity [6]: Active; Activity [7]: Active
3 | Cl.Cl.N/C(=N\O)c1cccc(-c2cccc(-c3cccc(/C(N)=N\O)c3)c2)c1 | < 1 | < 1 | 4.95 | 5.59 | 5.08 | 2 | – | 5.25 | – | 7.25 | Activity [8]: inactive
4 | CO/N=C(\N)c1cccc(-c2cccc(-c3cccc(/C(N)=N\OC)c3)c2)c1.Cl.Cl | < 1 | 2 | 4.62 | 4.95 | 5.03 | 2 | – | 4.69 | – | 17.25 | Activity [8]: inactive
5 | Cl.Cl.N/C(=N/O)c1ccc(-c2cccc(-c3ccc(/C(N)=N\O)cc3)c2)cc1 | – | – | < 3.82 | 4.96 | < 5.00 | > 14 | – | < 3.82 | – | >51.25 | –
6 | CC(C)Oc1cc(NC(=N)c2ccccn2)ccc1-c1cc(Cl)cc(-c2ccccc2)c1 | 2 | < 1 | 5.38 | 4.49 | < 5.00 | < 1 | 10 | 5.01 | 6.03 | – | –
7 | N=C(Nc1ccc(-c2cccc(-c3cccc(NC(=N)c4ccccc4)c3)c2)cc1)c1ccccc1 | 1 | 66 | 5.67 | 6.20 | 7.42 | 4 | 3 | 5.60 | 6.04 | – | –
8 | Cl.Cl.Cl.N=C(Nc1cccc(-c2cc(Cl)cc(-c3cccc(NC(=N)c4ccccn4)c3)c2)c1)c1ccccn1 | 47 | 450 | 7.28 | 7.72 | 8.22 | 133 | 26 | 5.60 | 7.02 | – | Activity (Mus musculus [10]): Toxic; Activity (Mus musculus [11]): Toxic
9 | CN(C)CC(=O)O/N=C(\N)c1ccc(-c2cccc(-c3ccc(/C(N)=N\OC(=O)CN(C)C)cn3)c2)nc1 | < 1 | 129 | 4.14 | 5.01 | 6.31 | 6 | – | 4.20 | – | >52 | –
10 | Cl.Cl.N=C(N)c1ccc(-c2cccc(-c3ccc(C(=N)N)cc3)c2)cc1 | < 1 | 1280 | 4.15 | 8.40 | 7.62 | 8490 | – | 4.51 | – | – | Activity [6]: Active; MSD [12]: >60 days; Activity [7]: Active; MSD [13]: >60 days
11 | Cl.Cl.N=C(Nc1ccc(-c2cccc(-c3cccc(NC(=N)c4ccccn4)c3)c2)cc1)c1ccccn1 | 7 | 13 | 6.41 | 5.71 | 6.68 | 1 | 22 | 5.57 | 6.91 | – | Activity (Mus musculus [10]): Toxic; Activity (Mus musculus [11]): Toxic
12 | C[C@@H]1[C@H](O)[C@@H](C)/C=C/C=C/C=C/C=C/C=C/C=C/C=C/[C@H](O[C@@H]2O[C@H](C)[C@@H](O)[C@H](N)[C@@H]2O)C[C@@H]2O[C@](O)(C[C@@H](O)C[C@@H](O)[C@H](O)CC[C@@H](O)C[C@@H](O)CC(=O)O[C@H]1C)C[C@H](O)[C@H]2C(=O)O [AMPHOTERICIN B] | – | – | – | – | – | – | – | – | 6.91 | – | –
13 | CO/N=C(\N)c1ccc(-c2cccc(-c3ccc(/C(N)=N\OC)cn3)c2)nc1.Cl | > 1 | > 42 | 3.93 | 4.58 | 5.45 | > 6 | – | < 3.82 | – | >53.75 | –
14 | CO/N=C(/N)c1ccc(-c2cccc(-c3ccc(/C(N)=N\OC)cc3)c2)cc1.Cl.Cl | < 1 | < 2 | 4.03 | 5.35 | < 5.00 | 4 | – | 4.72 | – | >34.25 | –
15 | CC(C)Oc1ccc(NC(=N)c2ccccn2)cc1-c1cc(Cl)cc(-c2ccccc2)c1 | 1 | 1 | 5.53 | 4.91 | 5.51 | < 1 | 2 | 5.42 | 5.73 | – | –
16 | N=C(Nc1ccc(-c2cc(Cl)cc(-c3cccc(NC(=N)c4ccccc4)c3)c2)cc1)c1ccccc1 | 1 | 58 | 5.69 | 6.75 | 7.41 | 13 | 2 | 5.64 | 5.99 | – | –
17 | Cl.Cl.N=C(N)c1ccc(-c2cccc(-c3ccc(C(=N)N)nc3)c2)cn1 | < 1 | 1480 | 4.36 | 8.22 | 7.82 | 3720 | – | 4.65 | – | – | Activity [14]: Active; MSD [15]: >60 days; Activity [7]: Active; MSD [13]: >60 days
18 | Cl.N=C(N)c1ccc(-c2cccc(-c3ccc(C(=N)N)cn3)c2)nc1 | – | > 3760 | – | – | – | > 8820 | – | – | – | – | MSD [12]: >60 days; pIC50 [3]: 7.77; MSD [13]: >60 days; pIC50 (Plasmodium falciparum): 7.40
